This is an account of results in PubChem BioAssay.

Calls of active or inactive are those of the source.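 The calls were made as follows, unless noted: active = a full or partial loss of lipid-probe fluorescence in the fish gall bladder, intestine or both, judged by eye; inactive = no fluorescence loss, or compound toxic to the fish.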

Assay [1] in a line: inhibitors of TNFa-induced NFkB p65 translocation, primary screen, imaging, HUVEC, MLSMR starter and 10KST1 sets (AID 438;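 active = inhibition above 20% together with a positive visual image hit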;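 also: compound added about 3h40 before a 20 min TNFalpha stimulation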;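 as to inhibition: signal is the nuclear over cytoplasmic p65 intensity ratio per well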). The note with it: HUVEC TNFa-induced p65 nuclear translocation; cell count: measured here: nuclei count (cytotoxicity indicator), at 2.08 µM; inhibition: at 2 µM, stronger effect = higher value, 0% TNFa-plus-vehicle, 100% no-TNFa wells.
A short description of assay [2]: inhibitors of mutant huntingtin aggregation, primary screen, imaging, exon1htt(103Q)mCFP cells, high-content imaging (AID 483;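 active = visual image review flags a hit and inhibition of aggregation exceeds 20%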;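 also: compound exposure lasted 3 days before fixation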;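 as to nuclei count: percent of the per-plate median nuclei count of sample wells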). The note with it: exon1htt(103Q)mCFP cell line, aggregate imaging, at 2 µM; inhibition of aggregation: stronger effect = higher value; nuclei count: measured here: cell count, toxicity.
Assay [3] can be described thus: inhibitors of E-selectin induction by TNFa, primary screen, imaging, HUVEC, immunofluorescence, MLSMR starter and 10KST1 sets (AID 487;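 active = visually confirmed hit in the image check and inhibition above 20%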;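 as to inhibition: signal is fraction of cell area covered by stained E-selectin grains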;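 as to nuclei count: 100% = median nuclei count of all wells on the same plate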). As to conditions: HUVEC TNFalpha-induced E-selectin immunofluorescence imaging, at 2 µM; inhibition: stronger effect = higher value; nuclei count: measured here: cell number, toxicity.
The target of assay [4] is Voltage-gated potassium channel subunit beta-2 (Rattus norvegicus) (UniProt P62483). The assay is described as follows: KvBeta enzyme negative modulators, primary screen, biochemical, NADPH fluorescence (AID 622;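 active = fluorescence slope higher than the sample average by over 3 SD, cut at about -0.22 in these data, passing the limit was not always enough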;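 also: slope of raw intensity against log time taken from 70 to 1610 s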). As to conditions: recombinant KvBeta, 4-cyanobenzaldehyde reduction, at 10 µM, stronger effect = higher value.
Voltage-gated potassium channel subunit beta-2 (Rattus norvegicus), sequence (P62483 whole entry, looked up): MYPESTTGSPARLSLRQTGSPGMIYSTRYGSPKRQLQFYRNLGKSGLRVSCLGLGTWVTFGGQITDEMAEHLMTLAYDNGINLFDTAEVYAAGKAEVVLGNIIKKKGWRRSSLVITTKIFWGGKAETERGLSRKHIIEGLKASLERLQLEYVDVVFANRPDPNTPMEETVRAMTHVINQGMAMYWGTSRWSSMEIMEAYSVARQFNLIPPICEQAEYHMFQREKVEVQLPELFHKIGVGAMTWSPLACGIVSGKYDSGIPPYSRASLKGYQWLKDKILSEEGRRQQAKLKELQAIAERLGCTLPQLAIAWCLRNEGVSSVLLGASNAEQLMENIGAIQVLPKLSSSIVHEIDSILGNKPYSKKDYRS
Assay [5] has the same target. The assay can be described thus: KvBeta positive modulators, primary screen, biochemical, NADPH fluorescence (AID 623;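 active = NADPH fluorescence slope more negative than the mean of all samples by about 3 SD, 99.7% confidence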;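 also: fluorescence intensity change per second fitted from 20 to 320 s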). As to conditions: Recombinant KvBeta, NADPH fluorescence decrease slope, 10 min; at 10 µM; stronger effect = lower value.
For assay [6], the target named is Alpha-2C adrenergic receptor (Homo sapiens) (UniProt P18825). The assay is described as follows: modulators of alpha2C/GIRK thallium flux, primary screen, cell-based, HEK293 alpha2C/GIRK1/2 (AID 624;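 active = fluorescence slope after compound addition differing from the mean of all screened samples at 99.7% confidence, in either direction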;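 also: slope of fluorescence ratio to pre-addition baseline per second over 15 to 24 s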). The note with it: thallium flux BTC fluorescence, at 10 µM, actives lie on both sides.
Alpha-2C adrenergic receptor (Homo sapiens), sequence (P18825 whole entry, looked up): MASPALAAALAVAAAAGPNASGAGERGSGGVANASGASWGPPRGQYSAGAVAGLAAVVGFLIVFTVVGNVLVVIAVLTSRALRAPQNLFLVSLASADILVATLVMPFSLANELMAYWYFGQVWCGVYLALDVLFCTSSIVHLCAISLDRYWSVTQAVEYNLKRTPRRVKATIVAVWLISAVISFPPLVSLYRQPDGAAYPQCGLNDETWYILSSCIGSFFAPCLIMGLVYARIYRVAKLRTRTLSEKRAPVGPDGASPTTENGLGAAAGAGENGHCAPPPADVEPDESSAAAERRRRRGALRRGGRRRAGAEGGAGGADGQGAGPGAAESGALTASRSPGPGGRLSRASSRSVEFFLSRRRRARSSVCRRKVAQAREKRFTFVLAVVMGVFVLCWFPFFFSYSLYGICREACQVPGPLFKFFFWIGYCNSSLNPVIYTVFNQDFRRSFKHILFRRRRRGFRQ
A short description of assay [7]: inhibitors of larval lipid processing in zebrafish, primary screen, whole organism, PED6 fluorescence, gall bladder and intestine (AID 686).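 Also: larvae 5 to 7 days old with five fish per well; signal comes from phospholipase A2 cleavage of quenched PED6 carried via bile; overnight exposure to compound and PED6 before scoring.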 The note with it: Zebrafish larvae PED6 lipid processing, fluorescence scoring; screened at 20 µM (by protocol). In outline:
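Doses: 20 µM single dose. Test system: live zebrafish larvae aged 5-7 days, whole organism. Quantity: five larvae per well. Measured by: By-eye fluorescence microscopy. Reagent: ingested quenched lipid PED6 at 100 nM. Read-out: visual per-well fluorescence inhibition score. Times: overnight exposure of larvae to compound plus PED6.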

The nature of assay [8]: inhibitors of Sendai virus-induced IRF3 signaling, primary screen, TLR/RLR signaling modifier project, cell-based, Sendai virus stimulus, luciferase, 10K MLSCN set (AID 602276;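 active = inhibition at or above 50% at 10 µM; inactive = inhibition below 50%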;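 also: firefly luciferase from ISG56 promoter only with Renilla not read in this screen; 0% = Sendai virus plus DMSO and 100% = medium plus DMSO without virus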). As to conditions: HEK293 RL24 IRF3 luciferase reporter, at 10 µM, stronger effect = higher value.
The nature of assay [9]: inhibitors of poly I:C-induced TLR3 signaling, primary screen, cell-based, poly I:C stimulus, luciferase, 10K MLSCN set (AID 602277;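 active = inhibition of the reporter signal at or above 50%; inactive = inhibition below 50%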). The note with it: HEK293-TLR3 RL24 IRF3 luciferase reporter, at 10 µM, stronger effect = higher value.

With `O=C(Nc1ccccc1C(=O)O)c1cccc(NC(=O)c2ccc(Br)o2)c1`, the cell count in assay [1] amounted to 489. Moreover, the inhibition in assay [1] is -9.3% (inactive); in assay [3] it was -26.5% (inactive); in assay [8], 6.35% (inactive); in assay [9], 8.3% (inactive). The inhibition of aggregation in [2] was -2.4% (inactive). In addition, the values for the nuclei count in assay [2] and in [3] were 99.2% and 161%, respectively. The fluorescence slope in assay [4] was -0.441 (inactive). For the same molecule, the NADPH fluorescence slope in [5] is -4e-05 (inactive). Further, the slope in assay [6] is 0.00477 (inactive). The molecule was called inactive in assay [7].
Regarding `c1cc2c(cc1C1CCCN1)OCCCO2` (stereo not drawn), the cell count in assay [1] was 411. Moreover, the inhibition in [1] is -7.9% (inactive); in assay [3], -44% (inactive); in assay [8], -9.84% (inactive); in [9], -8.78% (inactive). In addition, the inhibition of aggregation in assay [2] is -16.6% (inactive). Moreover, the nuclei count in [2] and in [3] was 116% throughout. Besides, the fluorescence slope in assay [4] is -0.418 (inactive). Besides, the NADPH fluorescence slope in assay [5] was 1.8e-05 (inactive). The slope in assay [6] is 0.00434 (inactive). Moreover, the result in [7] was inactive.
For `CCCCn1c(SCc2ccc(Cl)cc2)nc2c1c(=O)[nH]c(=O)n2C`, in assay [1], the cell count was 396. The inhibition in assay [1] is 9% (inactive); in assay [3] it was -1.3% (inactive); in [8], 10.9% (inactive); in [9] it was 14.5% (inactive). In addition, the inhibition of aggregation in assay [2] was 8.8% (inactive). For the same molecule, the nuclei count in [2] was 109%; in assay [3] it was 98.4%. In assay [4], the fluorescence slope is -0.347 (inactive). For the same molecule, in [5], the NADPH fluorescence slope is -4.9e-05 (inactive). In assay [6], the slope is 0.00466 (inactive). Also, the outcome in assay [7] was inactive.
As for `Cc1cc(C)nc(SCc2ccc3nonc3c2)n1`, the cell count in assay [1] worked out at 634. Also, the inhibition in assay [1] was -4.3% (inactive); in assay [3] it was 12.3% (inactive); in assay [8], 8.18% (inactive); in [9], 10.6% (inactive). In addition, the inhibition of aggregation in assay [2] was -20.5% (inactive). Moreover, the nuclei count is 114% in assay [2] and 97.4% in assay [3]. For the same molecule, the fluorescence slope in assay [4] is -0.282 (inactive). Moreover, the NADPH fluorescence slope in assay [5] was -1.3e-05 (inactive). In assay [6], the slope is 0.00664 (inactive). In addition, the outcome in assay [7] is “inactive; toxic”.
Take `Cc1cc(C(=O)COC(=O)c2n[nH]c3ccccc23)c(C)n1C`: the cell count in assay [1] turned out to be 377. Also, the inhibition in [1] is 2.6% (inactive); in [3], 12.4% (inactive); in [8], 5.43% (inactive); in [9], -24.2% (inactive). In assay [2], the inhibition of aggregation is -0.6% (inactive). For the same molecule, the nuclei count in assay [2] stood at 86.6%; in assay [3], 96.7%. In addition, the fluorescence slope in assay [4] was -0.445 (inactive). In addition, the NADPH fluorescence slope in assay [5] is -1.8e-05 (inactive). Moreover, the slope in [6] was 0.00398 (inactive). Moreover, the outcome in [7] was inactive.
Take `CCOC(=O)c1c2n(c3ccc(O)cc13)CCCCC2`: the cell count in assay [1] amounted to 571. Further, the inhibition in [1] was 7.1% (inactive); in assay [3], -113% (inactive); in assay [8] it was -6.81% (inactive); in assay [9] it was 1.43% (inactive). The inhibition of aggregation in [2] is -7.5% (inactive). Besides, the values for the nuclei count in [2] and in assay [3] were 107% and 110%, respectively. Moreover, the fluorescence slope in [4] is -0.413 (inactive). Besides, the NADPH fluorescence slope in [5] is -3.4e-05 (inactive). In addition, in assay [6], the slope is 0.00489 (inactive). Also, the molecule was classed as inactive in assay [7].
Regarding `O=C(CCC(=O)OCC(=O)c1ccccc1)NC1CCCCC1`, the cell count in assay [1] is 449. Further, the inhibition in [1] is 1.2% (inactive); in [3], 30.3% (inactive); in assay [8], -0.183% (inactive); in [9], 97.3% (active). Also, the inhibition of aggregation in assay [2] was 1.6% (inactive). The nuclei count in [2] is 95%; in [3], 112%. For the same molecule, in assay [4], the fluorescence slope was -0.356 (inactive). Also, in assay [5], the NADPH fluorescence slope was -6.3e-05 (inactive). Further, the slope in assay [6] was 0.00794 (inactive). In assay [7], the call was inactive.
As for `O=C(NCCCN1CCOCC1)c1cc(-c2ccc(Cl)cc2)on1`, the cell count in [1] worked out at 264. Moreover, the inhibition is -1.8% (inactive) in assay [1], -8.4% (inactive) in assay [3], 6.84% (inactive) in assay [8] and -3.16% (inactive) in [9]. In addition, the inhibition of aggregation in assay [2] was -1.6% (inactive). Moreover, the values for the nuclei count in assay [2] and in assay [3] were 102% and 113%, respectively. Further, the fluorescence slope in assay [4] is -0.294 (inactive). Also, the NADPH fluorescence slope in assay [5] was 1.2e-05 (inactive). In assay [6], the slope is 0.00493 (inactive). For the same molecule, the call in assay [7] was inactive.
Regarding `COCCn1c(Sc2nc(C)cs2)nc2c1c(=O)[nH]c(=O)n2C`, the cell count in assay [1] was 422. Further, the inhibition is 5% (inactive) in assay [1], -78.3% (inactive) in assay [3], 17.1% (inactive) in [8] and 11.3% (inactive) in assay [9]. The inhibition of aggregation in assay [2] is -38.9% (inactive). The nuclei count in [2] stood at 105%; in [3], 78.1%. In addition, in assay [4], the fluorescence slope is -0.475 (inactive). Moreover, in assay [5], the NADPH fluorescence slope was -1.5e-05 (inactive). Besides, the slope in [6] is 0.00482 (inactive). Further, the result in [7] was inactive.
Regarding `O=C(Nc1nnc(SCC(=O)N2CCCCC2)s1)C1CCCCC1`, the cell count in [1] came out at 437. Also, the inhibition in [1] was -3.4% (inactive); in assay [3] it was -34.7% (inactive); in assay [8] it was 9.52% (inactive); in assay [9] it was 13.5% (inactive). The inhibition of aggregation in [2] was 1.9% (inactive). Moreover, the figures for the nuclei count in assay [2] and in [3] were 99.2% and 118%, respectively. For the same molecule, in [4], the fluorescence slope is -0.346 (inactive). Moreover, the NADPH fluorescence slope in assay [5] was -3.5e-05 (inactive). For the same molecule, the slope in assay [6] was 0.00464 (inactive). Further, the call in assay [7] was inactive.
For the molecule `O=C(Nc1ccc2c(c1)OCCO2)C1CCN(C(=O)c2ccc(F)cc2)CC1`, in assay [1], the cell count amounted to 397. Moreover, the inhibition in assay [1] is 4.1% (inactive); in assay [3], -14% (inactive); in [8], -6.3% (inactive); in [9], -44.3% (inactive). The inhibition of aggregation in assay [2] is -5.3% (inactive). Also, the figures for the nuclei count in [2] and in [3] were 96.2% and 117%, respectively. In [4], the fluorescence slope was -0.368 (inactive). Also, the NADPH fluorescence slope in [5] is -7.6e-05 (inactive). Moreover, in assay [6], the slope is 0.00511 (inactive). In addition, the molecule was called inactive in assay [7].
With `Cc1nc2ccccc2c(=O)n1NC(=O)Nc1ccccc1`, in assay [1], the cell count was 592. For the same molecule, the inhibition was 0% (inactive) in [1], -41.3% (inactive) in assay [3], 12.6% (inactive) in assay [8] and -4.39% (inactive) in assay [9]. In addition, the inhibition of aggregation in assay [2] is 17.7% (inactive). Further, the figures for the nuclei count in assay [2] and in assay [3] were 83.8% and 97.5%, respectively. The fluorescence slope in assay [4] is -0.359 (inactive). Further, the NADPH fluorescence slope in [5] was -2.7e-05 (inactive). For the same molecule, the slope in assay [6] is 0.00703 (inactive). The outcome in assay [7] was inactive.
Consider `CC(C)C(CO)NC(=O)CC(=O)NC(CO)C(C)C` (stereo not drawn), for which the cell count in assay [1] was determined as 627. For the same molecule, the inhibition was -5.6% (inactive) in assay [1], 48.7% (inactive) in assay [3], 9.94% (inactive) in assay [8] and 12.2% (inactive) in assay [9]. Besides, the inhibition of aggregation in assay [2] was 4.9% (inactive). The nuclei count in assay [2] turned out to be 82.3%; in assay [3], 35.5%. Moreover, the fluorescence slope in [4] is -0.392 (inactive). For the same molecule, the NADPH fluorescence slope in [5] was -5.1e-05 (inactive). For the same molecule, in assay [6], the slope is 0.00488 (inactive). For the same molecule, the call in [7] was inactive.
Turning to `COc1ccc(C2C(C(=O)c3sc(C)nc3C)=C(O)C(=O)N2CCN(C)C)cc1` (stereo not drawn), the cell count in assay [1] amounted to 560. For the same molecule, the inhibition in [1] was 13.4% (inactive); in [3] it was -15.4% (inactive); in assay [8] it was 10.9% (inactive); in [9], 9.69% (inactive). Moreover, the inhibition of aggregation in assay [2] was 6.9% (inactive). The nuclei count in [2] came to 110%; in assay [3], 123%. The fluorescence slope in [4] was -0.335 (inactive). Also, in assay [5], the NADPH fluorescence slope was -6.7e-05 (inactive). Moreover, the slope in assay [6] was 0.00568 (inactive). Moreover, the outcome in assay [7] was inactive.
